The values below come from ChEMBL document CHEMBL4184143 (J Med Chem, 2017).

One series concerns the target Protein polybromo-1 (Homo sapiens, UniProt Q86U86). Description: Binding affinity to human partial length PBRM1 bromodomain 2 (S178 to E291 residues) expressed in bacterial expression system by BROMOscan assay.
The target in another series is Peregrin (Homo sapiens, UniProt P55201). Description: Binding affinity to human partial length BRPF1 (E627 to G740 residues) expressed in bacterial expression system by BROMOscan assay.
Peregrin, sequence (P55201 whole entry, the tested form may be a part): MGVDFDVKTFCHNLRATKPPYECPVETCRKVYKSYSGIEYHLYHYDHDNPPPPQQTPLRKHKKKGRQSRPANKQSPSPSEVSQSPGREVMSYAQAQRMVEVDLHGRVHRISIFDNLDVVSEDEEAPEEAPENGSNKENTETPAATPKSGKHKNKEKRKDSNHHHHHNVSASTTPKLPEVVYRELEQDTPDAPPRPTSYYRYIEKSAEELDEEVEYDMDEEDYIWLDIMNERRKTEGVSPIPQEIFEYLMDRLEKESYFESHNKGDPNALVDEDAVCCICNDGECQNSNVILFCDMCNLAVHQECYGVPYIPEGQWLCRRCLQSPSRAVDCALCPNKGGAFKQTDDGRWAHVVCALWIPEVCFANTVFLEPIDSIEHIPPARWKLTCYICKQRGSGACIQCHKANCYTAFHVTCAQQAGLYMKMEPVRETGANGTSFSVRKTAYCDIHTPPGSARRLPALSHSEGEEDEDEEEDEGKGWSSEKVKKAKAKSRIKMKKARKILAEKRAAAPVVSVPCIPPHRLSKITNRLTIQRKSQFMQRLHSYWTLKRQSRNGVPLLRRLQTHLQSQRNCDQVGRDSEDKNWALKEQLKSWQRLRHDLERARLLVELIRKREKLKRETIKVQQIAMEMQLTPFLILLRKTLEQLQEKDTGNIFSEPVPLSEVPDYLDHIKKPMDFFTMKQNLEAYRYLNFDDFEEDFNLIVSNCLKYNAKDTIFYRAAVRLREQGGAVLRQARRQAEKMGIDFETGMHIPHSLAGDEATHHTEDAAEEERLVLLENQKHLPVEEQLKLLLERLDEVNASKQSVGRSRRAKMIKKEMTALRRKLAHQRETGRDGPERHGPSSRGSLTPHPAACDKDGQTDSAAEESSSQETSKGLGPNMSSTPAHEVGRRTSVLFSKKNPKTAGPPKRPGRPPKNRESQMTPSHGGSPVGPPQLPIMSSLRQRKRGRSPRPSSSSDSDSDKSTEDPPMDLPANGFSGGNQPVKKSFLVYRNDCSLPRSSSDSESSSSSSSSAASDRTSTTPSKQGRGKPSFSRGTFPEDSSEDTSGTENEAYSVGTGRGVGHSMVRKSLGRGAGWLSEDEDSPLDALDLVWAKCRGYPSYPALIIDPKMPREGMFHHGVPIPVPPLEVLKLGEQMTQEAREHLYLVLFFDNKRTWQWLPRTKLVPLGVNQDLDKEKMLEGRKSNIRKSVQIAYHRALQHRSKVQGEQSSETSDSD
For another series, the target named is CREB-binding protein (Homo sapiens, UniProt Q92793). The experiment in a line: Binding affinity to human partial length CREBBP (R1081 to G1197 residues) expressed in bacterial expression system by BROMOscan assay.
Series [1] concerns the target Nucleosome-remodeling factor subunit BPTF (Homo sapiens, UniProt Q12830). The experiment in a line: Binding affinity to human partial length FALZ (S2791 to H2911 residues) expressed in bacterial expression system by BROMOscan assay.
Series [2] addresses Bromodomain adjacent to zinc finger domain protein 2B (Homo sapiens, UniProt Q9UIF8). The experiment in a line: Binding affinity to human partial length BAZ2B (S2054 to S2168 residues) expressed in bacterial expression system by BROMOscan assay.
Series [3] can be described thus: Half life in SCID mouse at 25 mg/kg, po by LC/MS method. Particulars: in vivo. It is filed as ADME, organism-based.
In another series the test system is HBL-100. The experiment in a line: Cytotoxicity against human HBL100 cells assessed as cell growth inhibition after 4 days by WST-8 assay. It is filed as functional, cell-based. Particulars: HBL-100, 96 h. The essentials: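 Breast cancer cells were seeded at 3,000 cells/well, treated with serially diluted compound in medium and cultured for 4 days. Growth was read by WST-8 (10% v/v final, 1–3 h) at 450 nm. Readings were normalized to DMSO-treated cells, and IC50 was obtained by nonlinear regression.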
(In general: Tetrazolium assays rely on reduction of a dye to a coloured formazan, in cell work by metabolically active cells.)

Series [4] can be described thus: Clearance in Sprague-Dawley rat at 5 mg/kg, iv by LC/MS method. Particulars: in vivo. In kind it is ADME, organism-based.
The target in series [5] is Histone acetyltransferase p300 (Homo sapiens, UniProt Q09472). The experiment in a line: Binding affinity to human partial length EP300 (A1040 to G1161 residues) expressed in bacterial expression system by BROMOscan assay.

Some results are limits rather than exact numbers.

Usually Kd stands for the constant that tells how readily two partners part at equilibrium. A higher Kd goes with weaker binding. For orientation: half-life means how long it takes for the measured level to halve. A higher half-life goes with slow loss. Broadly, the IC50 is the concentration that gives 50% inhibition. As a reminder, the clearance is the rate of elimination divided by the concentration.

Bromodomain adjacent to zinc finger domain protein 2B, sequence (Q9UIF8 whole entry, the tested form may be a part): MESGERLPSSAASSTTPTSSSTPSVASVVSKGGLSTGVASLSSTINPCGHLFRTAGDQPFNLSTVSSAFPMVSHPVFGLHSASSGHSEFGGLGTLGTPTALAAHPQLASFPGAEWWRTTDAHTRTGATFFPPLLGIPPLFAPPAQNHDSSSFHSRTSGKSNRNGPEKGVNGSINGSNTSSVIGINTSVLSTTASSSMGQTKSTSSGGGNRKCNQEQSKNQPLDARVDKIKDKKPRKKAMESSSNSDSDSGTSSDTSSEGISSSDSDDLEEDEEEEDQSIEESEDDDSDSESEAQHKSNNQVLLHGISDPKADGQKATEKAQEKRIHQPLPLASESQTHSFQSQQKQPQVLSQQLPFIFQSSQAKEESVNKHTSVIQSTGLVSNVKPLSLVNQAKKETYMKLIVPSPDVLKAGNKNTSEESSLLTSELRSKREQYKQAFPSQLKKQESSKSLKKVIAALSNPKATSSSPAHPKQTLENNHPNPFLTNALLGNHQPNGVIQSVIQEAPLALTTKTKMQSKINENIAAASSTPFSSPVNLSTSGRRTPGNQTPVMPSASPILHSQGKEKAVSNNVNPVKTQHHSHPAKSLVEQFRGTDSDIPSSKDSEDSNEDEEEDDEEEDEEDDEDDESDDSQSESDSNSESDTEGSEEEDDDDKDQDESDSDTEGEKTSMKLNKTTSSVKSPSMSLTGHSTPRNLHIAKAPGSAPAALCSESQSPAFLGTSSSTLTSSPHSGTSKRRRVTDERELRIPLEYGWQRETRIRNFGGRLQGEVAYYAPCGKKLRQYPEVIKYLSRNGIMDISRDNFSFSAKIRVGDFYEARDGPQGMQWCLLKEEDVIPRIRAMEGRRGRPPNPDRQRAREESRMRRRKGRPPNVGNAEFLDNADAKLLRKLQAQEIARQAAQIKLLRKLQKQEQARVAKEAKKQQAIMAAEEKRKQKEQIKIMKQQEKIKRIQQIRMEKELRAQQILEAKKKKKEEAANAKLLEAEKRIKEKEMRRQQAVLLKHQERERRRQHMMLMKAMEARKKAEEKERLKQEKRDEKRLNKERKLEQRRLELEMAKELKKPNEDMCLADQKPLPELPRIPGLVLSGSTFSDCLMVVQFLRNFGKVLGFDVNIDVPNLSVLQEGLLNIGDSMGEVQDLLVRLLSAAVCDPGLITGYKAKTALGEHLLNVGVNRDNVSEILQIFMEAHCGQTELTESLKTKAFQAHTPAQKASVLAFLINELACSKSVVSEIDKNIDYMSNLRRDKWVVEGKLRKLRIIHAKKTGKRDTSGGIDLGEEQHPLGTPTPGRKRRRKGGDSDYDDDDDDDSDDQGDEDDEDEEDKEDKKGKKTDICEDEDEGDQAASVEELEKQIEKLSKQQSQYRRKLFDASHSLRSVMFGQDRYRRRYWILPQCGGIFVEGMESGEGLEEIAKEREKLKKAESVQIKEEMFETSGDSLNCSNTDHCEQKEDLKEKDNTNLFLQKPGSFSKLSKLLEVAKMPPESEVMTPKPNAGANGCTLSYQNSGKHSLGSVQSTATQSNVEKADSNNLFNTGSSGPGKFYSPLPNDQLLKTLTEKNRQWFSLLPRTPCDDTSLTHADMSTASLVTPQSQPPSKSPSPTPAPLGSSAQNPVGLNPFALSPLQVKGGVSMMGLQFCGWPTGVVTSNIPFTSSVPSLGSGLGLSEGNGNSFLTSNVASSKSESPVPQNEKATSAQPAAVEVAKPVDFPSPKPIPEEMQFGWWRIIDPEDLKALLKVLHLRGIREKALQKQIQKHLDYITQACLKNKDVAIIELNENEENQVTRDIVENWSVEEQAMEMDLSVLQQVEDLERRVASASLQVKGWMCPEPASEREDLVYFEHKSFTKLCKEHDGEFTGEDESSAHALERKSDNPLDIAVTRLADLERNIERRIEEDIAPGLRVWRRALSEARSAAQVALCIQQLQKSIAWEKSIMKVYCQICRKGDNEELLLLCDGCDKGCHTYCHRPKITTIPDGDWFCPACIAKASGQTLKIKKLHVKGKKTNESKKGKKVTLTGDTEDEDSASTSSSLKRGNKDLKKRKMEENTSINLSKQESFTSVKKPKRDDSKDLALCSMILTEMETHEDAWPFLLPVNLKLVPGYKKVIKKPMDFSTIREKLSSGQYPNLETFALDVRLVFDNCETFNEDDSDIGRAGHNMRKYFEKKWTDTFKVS
Protein polybromo-1, sequence (Q86U86 whole entry, the tested form may be a part): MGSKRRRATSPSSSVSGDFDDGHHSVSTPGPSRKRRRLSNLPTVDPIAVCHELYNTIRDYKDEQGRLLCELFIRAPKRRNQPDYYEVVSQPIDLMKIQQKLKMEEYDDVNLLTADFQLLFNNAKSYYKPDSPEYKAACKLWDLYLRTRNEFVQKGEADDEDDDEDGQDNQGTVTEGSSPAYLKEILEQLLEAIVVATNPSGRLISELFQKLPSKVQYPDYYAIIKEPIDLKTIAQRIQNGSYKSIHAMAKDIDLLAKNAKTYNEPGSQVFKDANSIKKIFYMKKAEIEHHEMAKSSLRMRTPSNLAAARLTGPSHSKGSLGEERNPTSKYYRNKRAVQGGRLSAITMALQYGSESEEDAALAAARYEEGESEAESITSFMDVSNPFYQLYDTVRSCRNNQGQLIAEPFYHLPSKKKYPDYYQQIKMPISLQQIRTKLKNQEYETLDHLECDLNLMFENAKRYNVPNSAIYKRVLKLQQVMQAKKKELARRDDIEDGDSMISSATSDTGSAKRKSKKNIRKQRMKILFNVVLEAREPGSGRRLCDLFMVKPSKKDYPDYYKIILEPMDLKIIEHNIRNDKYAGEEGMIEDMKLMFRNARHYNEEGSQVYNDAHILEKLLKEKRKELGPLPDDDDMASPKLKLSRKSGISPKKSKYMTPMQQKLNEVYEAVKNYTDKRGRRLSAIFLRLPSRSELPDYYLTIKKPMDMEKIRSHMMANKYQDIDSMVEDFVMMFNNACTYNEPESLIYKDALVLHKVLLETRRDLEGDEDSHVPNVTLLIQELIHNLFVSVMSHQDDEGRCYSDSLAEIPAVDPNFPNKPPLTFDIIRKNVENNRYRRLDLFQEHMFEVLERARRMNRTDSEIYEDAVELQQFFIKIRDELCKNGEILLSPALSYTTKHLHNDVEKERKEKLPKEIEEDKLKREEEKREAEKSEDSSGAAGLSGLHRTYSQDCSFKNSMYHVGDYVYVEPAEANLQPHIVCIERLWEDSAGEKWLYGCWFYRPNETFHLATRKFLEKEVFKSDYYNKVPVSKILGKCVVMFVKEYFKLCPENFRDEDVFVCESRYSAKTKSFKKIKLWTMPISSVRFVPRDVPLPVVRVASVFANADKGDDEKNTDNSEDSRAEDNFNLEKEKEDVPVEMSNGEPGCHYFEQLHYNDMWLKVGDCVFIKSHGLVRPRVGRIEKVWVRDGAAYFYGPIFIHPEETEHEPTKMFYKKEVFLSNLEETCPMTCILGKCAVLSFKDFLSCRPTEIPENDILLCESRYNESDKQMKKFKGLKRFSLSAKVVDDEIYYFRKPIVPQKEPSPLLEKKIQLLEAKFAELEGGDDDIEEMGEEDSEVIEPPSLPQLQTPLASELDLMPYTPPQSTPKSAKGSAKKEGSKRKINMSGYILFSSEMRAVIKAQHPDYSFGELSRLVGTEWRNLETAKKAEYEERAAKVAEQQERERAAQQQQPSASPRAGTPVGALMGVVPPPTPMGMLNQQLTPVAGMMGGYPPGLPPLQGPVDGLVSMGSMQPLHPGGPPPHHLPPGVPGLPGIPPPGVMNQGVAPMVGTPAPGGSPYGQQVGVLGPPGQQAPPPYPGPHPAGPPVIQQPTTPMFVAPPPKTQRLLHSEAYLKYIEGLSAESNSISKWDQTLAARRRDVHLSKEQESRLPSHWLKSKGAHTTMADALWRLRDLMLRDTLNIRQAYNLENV

As for `COc1cc2c(cc1-c1c(C)noc1C)[nH]c1nc(C)nc(-c3ccnc4ccccc34)c12`, the Kd was > 4 µM on Protein polybromo-1; > 4 µM at Peregrin; 520 nM on CREB-binding protein; > 4 µM in series [1]; > 4 µM in series [2]; 550 nM in series [5]. In series [3], this compound had a half-life of 96 min. In the series on HBL-100, the half-maximal inhibitory concentration (IC50) is > 2000 nM. The same compound showed a clearance in series [4] of 13.2 mL/min/kg.
